# Key:
# Type in all cases: ADME, organism-based
# [1] = test system: Mycobacterium tuberculosis variant bovis; experiment: Drug metabolism in OPC-67683 resistant Mycobacterium bovis BCG Tokyo assessed as cell supernatant [14C]OPC-67683 metabolite level after 48 hrs by scintillation counting
# Procedure, shortened: (§1)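 ^14C-labelled drug (0.5 mg/ml stock) added 15 µl to 585 µl 7H9/TN-ADC culture, incubated 48 h. Acetonitrile (2 volumes) added, then centrifuged. Supernatant counted by scintillation; pellet dissolved in 2 M NaOH, 1 h at 60 °C, then counted. DPM expressed relative to broth control supernatant.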
# [2] = test system: Mycobacterium tuberculosis variant bovis; experiment: Drug metabolism in Mycobacterium bovis BCG Tokyo assessed as cell supernatant [14C]OPC-67683 metabolite level after 48 hrs by scintillation counting; procedure, shortened: as §1
# [3] = test system: Mycobacterium tuberculosis variant bovis; experiment: Drug metabolism in Mycobacterium bovis BCG Tokyo assessed as cell pellet [14C]OPC-67683 metabolite level after 48 hrs by scintillation counting; procedure, shortened: as §1
compound,measurement,setting,value
C[C@]1(COc2ccc(N3CCC(Oc4ccc(OC(F)(F)F)cc4)CC3)cc2)Cn2cc([N+](=O)[O-])nc2O1,Activity,[1],105%
same,Activity,[2],82%
same,Activity,[3],22%
